Jurkat tox 60K = cytotoxicity toward Jurkat cells; Jurkat E6.1 viability, ATP luminescence, 48 h; inhibition, % at 4 µM; actives 1.2% (n = 56,000);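 active = inhibition above the mean inhibition of all tested compounds plus 3 SD, cut at about 28% in these data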
M1 agonist = agonists of M1 muscarinic receptor; B-score at 10 µM; AID 626; actives 3% (n = 64,000); CHO-M1 cells, Fluo-4 calcium fluorescence, agonist mode; stronger effect = higher value;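 active = fluorescence rise, raw or as B-score row- and column-corrected plate score, outside the 99.7% band of its plate's samples, either direction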
HEK293 NFkB inh = inhibitors of the PMA/ionomycin-induced NF-kB reporter in HEK293 cells | HEK-293 NF-kB luciferase reporter, luminescence | inhibition, % at 3 µM | actives 0.21% (n = 62,000) | AID 465;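 active = inhibition above the mean of all tested compounds plus 3 SD, cut at about 40% in these data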;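 note: 0% = stimulated DMSO wells and 100% = 10 µM reference inhibitor 5653914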
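System – HEK-293 cells with stable firefly luciferase reporter driven by four HIV NF-kB elements · Doses – one dose, 3 µM · Schedule – 1 h compound pre-incubation, 16 h PMA/ionomycin at 37 °C · Technique – luminescence from luciferase substrate reagent · Measure – percent inhibition normalized per plate to DMSO and reference-inhibitor controls · Replicates – tested once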
D1 mod = allosteric modulators of human D1 dopamine receptor | P21728 | HEK293 D1, CRE-luciferase, dopamine EC30 potentiation; actives deviate in either direction | B-score at 10 µM | actives 5.9% (n = 58,000);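 active = luminescence count or its row- and column-corrected plate score outside the 99.7% band of the plate's sample wells, on either side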
M1 antag = blocks the rat M1 muscarinic receptor response to acetylcholine; P08482; CHO-M1 cells, Fluo-4 calcium, ACh EC80 antagonist mode; stronger effect = lower value; B-score at 10 µM; actives 3.4% (n = 64,000); AID 628;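 active = calcium fluorescence response, raw or row-and-column corrected B-score, differing from the plate sample mean either way at a set confidence level, mostly lower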
Target sequence (P08482 whole entry, looked up): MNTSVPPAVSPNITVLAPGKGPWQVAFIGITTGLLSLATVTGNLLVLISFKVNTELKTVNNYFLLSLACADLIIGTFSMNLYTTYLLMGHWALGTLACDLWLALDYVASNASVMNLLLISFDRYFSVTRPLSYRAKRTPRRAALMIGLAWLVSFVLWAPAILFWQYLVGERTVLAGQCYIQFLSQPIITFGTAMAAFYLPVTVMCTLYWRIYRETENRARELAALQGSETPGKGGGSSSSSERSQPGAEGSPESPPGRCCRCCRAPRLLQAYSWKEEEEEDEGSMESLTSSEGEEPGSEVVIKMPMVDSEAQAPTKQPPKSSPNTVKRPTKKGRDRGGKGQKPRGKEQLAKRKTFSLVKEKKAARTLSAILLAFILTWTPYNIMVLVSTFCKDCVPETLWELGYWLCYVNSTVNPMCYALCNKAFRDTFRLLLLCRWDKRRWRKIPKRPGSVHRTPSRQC
mHtt clearance = mutant huntingtin protein clearance. HeLa Exon1htt(103Q)mCFP, aggregate imaging; zero = plate's median compound well. actives 0.42% (n = 47,000). inhibition, % at 1.5 µM. AID 853;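 active = inhibition of aggregate fluorescence above about 70%, also judged a hit by eye on the cell image, limit read from the data, passing the limit was not always enough; inconclusive = no rule stated for this call; inactive = not judged a hit on image review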;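 note: cells exposed to compound for three days before fixation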
M1 antag conf = confirmation of rat M1 muscarinic receptor antagonists | shares compounds with M1 antag | CHO-M1 cells, Fluo-4 calcium, ACh EC80 antagonism; stronger effect = lower value | calcium response (max-min fluorescence) at 10 µM | actives 43% (n = 1,700);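 active = calcium response below the same-plate mean of wells given acetylcholine alone at its 80%-effect dose, minus 3 SD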;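 note: raw fluorescence intensity difference in arbitrary instrument units and not normalized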
mGluR4 antag = acts on human mGluR4 in M1 antagonist selectivity test; shares compounds with M1 antag; CHO-mGluR4 calcium flux, Fluo-4 fluorescence, glutamate EC80; stronger effect = lower value; fluorescence response (max-min) at 10 µM; actives 0.9% (n = 1,700);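 active = fluorescence response below the plate's average for near-maximal glutamate wells, less 3 SD of those wells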;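 note: raw unnormalized fluorescence span taken in the window right after glutamate addition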
* = called active by the depositor; ? = inconclusive; . = no result given. Hits are enriched below; roughly 9.5% of the tested compounds scored in any of these assays.

SMILES	Jurkat tox 60K	M1 agonist	HEK293 NFkB inh	D1 mod	M1 antag	mHtt clearance	M1 antag conf	mGluR4 antag
c1ccc2c(c1)ccc1nnc(SCc3ccc4c(c3)OCO4)n12	.	.	.	.	.	26	.	.
CC(C)N=c1cc2n(-c3ccc(Cl)cc3)c3ccccc3nc-2cc1Nc1ccc(Cl)cc1	.	-0.75	.	-2.4	0.71	.	.	.
C=CCN1C(=O)C2(C(C#N)=C(N)Oc3n[nH]c(CCC)c32)c2ccccc21 (stereo unspecified)	-6	-0.31	15	0.57	-0.2	39	.	.
O=C(C1CCC1)N1CCc2cc(S(=O)(=O)N3CCCCC3)ccc21	7	-0.51	-13	1.1	-0.26	34	.	.
O=C(CN1CCN(C(c2ccccc2)c2ccccc2)CC1)N1CCOCC1	4	-0.021	7	0.047	-19*	0	179*	246
CC1CCN(C(=O)CSc2nc3cccnc3n2C)CC1	2	-1.2	-3	0.12	0.6	.	.	.
COC(=O)/C=c1/sc2nc3ccccc3n2c1=O	-2	-0.78	-1	0.56	-2.5*	.	593	251
Cc1cccc(CS(=O)(=O)Cc2ccc(C(=O)NCc3cccnc3)o2)c1	8	-0.008	12	-1.2	-18*	.	625	245
COc1ccccc1OCCC(=O)OCCN1C(=O)c2ccccc2C1=O	4	-0.96	10	.	-0.79	-16	.	.
CCCCN1C(=O)C2ON(c3ccccc3C)C(c3ccco3)C2C1=O (stereo unspecified)	3	0.19	8	-0.24	-0.94*	.	532*	223
Cc1csc(Sc2nc3c(c(=O)[nH]c(=O)n3C)n2Cc2ccccc2Cl)n1	7	-0.19	8	2.3	-0.0035	.	.	.
CCOc1ccc2nc(SCC(=O)NCc3ccco3)sc2c1	8	-0.79	1	-0.068	-0.002	-18	.	.
COc1ccc(-c2noc(-c3ccccc3C(=O)Nc3cccnc3)n2)cc1OC	-4	-0.5	18	2	-0.15	-10	.	.
COCCCn1c(=N)c(C(=O)NCc2ccc3c(c2)OCO3)cc2c(=O)n3ccccc3nc21	6	-0.77	2	-2	-2	-29	.	.
O=C1CN(C(=O)c2ccccn2)c2ccccc2N1	.	-0.2	1	.	0.44	.	.	.
COc1cccc(/C=N/n2c(-c3cccs3)n[nH]c2=S)c1	.	.	.	.	.	-23	.	.
CCCC(=O)N(c1ccc(OCC)cc1)C1C=CS(=O)(=O)C1 (stereo unspecified)	0	-0.059	15	-0.66	-1.9	.	.	.
CCOC(=O)CSc1nnc(NCC(=O)OC(C)C)c(=O)[nH]1	-4	1.2	-2	0.31	-2.2*	-5	622	211
CC(NC(=O)CCSc1nc(-c2ccco2)cc(C(F)(F)F)n1)c1ccccc1 (stereo unspecified)	.	.	.	.	.	-30	.	.
CCCC(=O)Nc1ccc2oc(-c3cccnc3)nc2c1	-1	-0.17	8	-0.59	-2.4*	5	582	229
CCN(CC)CCNC(=O)c1cc2c(-c3ccc(Cl)cc3)nn(C)c2s1	8	-0.55	6	-1.2	-2.9*	-104	444	205
CCN1CCCC1CNC(=O)CSCc1nc(-c2ccccc2C)oc1C (stereo unspecified)	2	-0.3	-1	-1.5	-3.7*	-9	308*	242
CCN(CC)CCCn1c(C)cc2c(c1=O)C(c1cc(OC)c(OC)cc1OC)C(C#N)=C(N)O2 (stereo unspecified)	-1	-0.41	19	-0.25	-11*	.	279*	253
CN(C)c1nc(N)nc(CSc2nc3cc(Cl)ccc3o2)n1	0	-0.31	-3	1	-0.5	.	.	.
O=C(CCSc1nc(-c2ccco2)cc(C(F)(F)F)n1)N1CCN(c2ccccc2)CC1	0	0.35	9	-0.036	-3.8*	-97	668	189
SMILES	Jurkat tox 60K	M1 agonist	HEK293 NFkB inh	D1 mod	M1 antag	mHtt clearance	M1 antag conf	mGluR4 antag
Cc1sc2c(=O)n3c(nc2c1C(=O)NCCCN1CCOCC1)CCCCC3	-5	0.0063	23	-1	-0.1	.	.	.
Cc1cccc(NC(=O)c2ccccn2)c1C	0	0.83	-3	-0.69	-1.9*	-53	658	256
CCOC(=O)C1=C(C)NC(=O)NC1c1ccc(N(C)C)cc1 (stereo unspecified)	-12	0.52	3	0.23	-0.27	.	.	.
CCOc1ccc(S(=O)(=O)NC(C)(C)C)cc1-c1nc2c(C(C)(C)C)nn(C)c2c(=O)[nH]1	.	-0.064	.	4	0.66	29	.	.
Cc1ccc2c(c1)NC(=O)C(CC(=O)Nc1ccc(CN3CCC(C)CC3)cc1)O2 (stereo unspecified)	-3	-0.07	-8	0.61	-9.3*	69	14*	231
COc1ccc(N2CCN(S(=O)(=O)c3ccc(Br)s3)CC2)cc1	7	0.17	1	-0.41	-18*	1	675	251
CCc1cccc(C)c1NC(=O)CSc1nnc(-c2cc3cc(Br)ccc3o2)n1CC	-2	-0.75	28	-0.24	-2.8*	.	584	246
CCC(=O)Nc1cccc(NC(=O)c2ccc3c(c2)OCCO3)c1	-4	0.23	-11	-0.66	-2.6*	.	605	216
Cc1ccc(C)n1-c1ccc(-c2nnc3n2CCCCC3)s1	-5	-0.77	9	-2	-1.4*	.	594	236
CCOc1ccc(S(=O)(=O)NCCC(=O)OC(C)C(=O)N2CCc3ccccc32)cc1 (stereo unspecified)	10	2.7	21	-0.64	-0.7	18	.	.
Cc1cc2nc(C)n(CCCNC(=O)Nc3ccc(C#N)cc3)c2cc1C	10	-0.79	8	-1.5	-10*	-6	135*	210
COc1ccc(C2CCCN2C(=O)Nc2cccc(C(C)=O)c2)cc1OC (stereo unspecified)	3	-0.11	2	2.9	-2.5*	.	620	249
CN(CC(=O)N1CCc2ccccc21)S(=O)(=O)c1ccc(Br)s1	.	-0.89	13	-0.32	0	.	.	.
CCn1c(SCC(=O)O)nnc1C1CCCCC1	-2	-0.82	11	-1.1	-4.7*	.	562	178
CSc1ccc(S(=O)(=O)N2CCN(Cc3ccc4c(c3)OCO4)CC2)cc1	4	-0.16	17	-1	-2.1*	.	440	208
CN1CCc2c(sc3c2c(=O)n(-c2cccc(Cl)c2)c2nncn32)C1	-6	-0.77	-8	-0.024	-0.21	38	.	.
COc1ccc(C2C(C(=O)c3sc(C)nc3C)=C(O)C(=O)N2CCN(C)C)cc1 (stereo unspecified)	-4	-0.071	-4	0.78	-11*	-32	663	242
COc1cc(NC(=O)c2cccs2)cc(OC)c1	-6	-0.54	-2	-0.045	-3.4*	.	658	331
COc1ccc(-c2nc(-c3ccccc3OC)no2)cc1OC	1	1.4	1	-0.042	-1.3	-49	.	.

Source: PubChem BioAssay
